Here are results for 20 molecules from ChEMBL document CHEMBL1147940, “Differential receptor binding characteristics of consecutive phenylalanines in micro-opioid specific peptide ligand endomorphin-2” (Bioorg Med Chem, 2007).

SMILES strings stand for the structures. Residues, ends and D or L forms follow the SMILES beside them.

What is called IC50 is the point on the concentration scale where inhibition reaches its midpoint. A higher IC50 goes with weaker potency in that assay.

Assay [1] deals with Delta-type opioid receptor (Rattus norvegicus, UniProt P33533). Kind of assay: Displacement of [3H]deltorphin2 from delta opioid receptor in rat brain membrane. It is filed as cell membranes. (In general: Loss of bound radioactivity is the signal in a displacement assay; it reports binding, not function.)
Delta-type opioid receptor, sequence (P33533 whole entry): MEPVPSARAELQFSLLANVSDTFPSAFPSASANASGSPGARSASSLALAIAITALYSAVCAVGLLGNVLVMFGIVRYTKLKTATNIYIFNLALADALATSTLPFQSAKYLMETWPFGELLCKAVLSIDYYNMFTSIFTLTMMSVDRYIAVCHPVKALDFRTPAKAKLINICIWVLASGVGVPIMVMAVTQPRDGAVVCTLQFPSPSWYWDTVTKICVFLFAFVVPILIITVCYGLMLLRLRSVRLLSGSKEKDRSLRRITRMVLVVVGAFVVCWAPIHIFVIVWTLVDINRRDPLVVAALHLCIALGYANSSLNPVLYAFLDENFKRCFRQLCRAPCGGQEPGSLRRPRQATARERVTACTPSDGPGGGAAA
In assay [2] the target is Opioid receptors; mu & delta (Rattus norvegicus) (UniProt P33533+P33535). Kind of assay: Selectivity for rat mu opioid receptor over rat delta opioid. It is filed as protein assay. The method in brief:
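Ratio of IC50 values from [3H]deltorphin II (delta) and [3H]DAGO (mu) displacement on rat brain membranes. Each used 0.25 nM tracer, 60 min incubation at room temperature in Tris-HCl pH 7.55 with 0.1% BSA and bacitracin, and filtration with scintillation counting.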

The target in another assay is Mu-type opioid receptor (Rattus norvegicus, UniProt P33535). Briefly: Displacement of [3H]DAGO from mu opioid receptor in rat brain membrane. It is filed as cell membranes.
Mu-type opioid receptor, sequence (P33535 whole entry): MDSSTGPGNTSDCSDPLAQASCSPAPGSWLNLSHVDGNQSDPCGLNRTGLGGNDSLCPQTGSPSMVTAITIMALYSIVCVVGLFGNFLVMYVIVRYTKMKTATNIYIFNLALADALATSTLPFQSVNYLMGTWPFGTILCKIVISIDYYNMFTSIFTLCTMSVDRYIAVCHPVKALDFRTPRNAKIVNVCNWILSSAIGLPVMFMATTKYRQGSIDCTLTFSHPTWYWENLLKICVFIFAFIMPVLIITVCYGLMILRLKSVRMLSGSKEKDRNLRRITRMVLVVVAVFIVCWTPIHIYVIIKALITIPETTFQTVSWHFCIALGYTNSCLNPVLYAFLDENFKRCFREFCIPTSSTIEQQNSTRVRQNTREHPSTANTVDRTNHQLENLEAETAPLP

Opioid receptors; mu & delta (Rattus norvegicus), sequence (P33533 whole entry, looked up): as the sequence (P33533 whole entry) above
Opioid receptors; mu & delta (Rattus norvegicus), sequence (P33535 whole entry, looked up): as the sequence (P33535 whole entry) above

In the case of `NC(=O)[C@H](Cc1c(F)c(F)c(F)c(F)c1F)NC(=O)[C@H](Cc1ccccc1)NC(=O)[C@@H]1CCCN1C(=O)[C@@H](N)Cc1ccc(O)cc1`, the figures for the 50% inhibitory concentration (IC50) (in assay [1]; at Mu-type opioid receptor) were 8.04 µM and 0.00274 µM, respectively. In addition, the Ratio IC50 in assay [2] turned out to be 1000.
Take `NC(=O)[C@H](Cc1ccccc1)NC(=O)[C@H](Cc1c(F)c(F)c(F)c(F)c1F)NC(=O)[C@@H]1CCCN1C(=O)[C@@H](N)Cc1ccc(O)cc1`: the IC50 was determined as 11.7 µM in assay [1] and 0.0117 µM at Mu-type opioid receptor. Moreover, the Ratio IC50 in assay [2] came to 1000.
For the molecule `C[C@H](NC(=O)[C@@H]1CCCN1C(=O)[C@@H](N)Cc1ccc(O)cc1)C(=O)N[C@@H](Cc1ccccc1)C(N)=O` (H-YPAF-NH2), the half-maximal inhibitory concentration (IC50) on Mu-type opioid receptor is 3.81 µM.
`C[C@H](NC(=O)[C@H](Cc1ccccc1)NC(=O)[C@@H]1CCCN1C(=O)[C@@H](N)Cc1ccc(O)cc1)C(N)=O` (H-YPFA-NH2): the IC50 on Mu-type opioid receptor amounted to 0.0854 µM.
Regarding `NC(=O)[C@H](Cc1c[nH]cn1)NC(=O)[C@H](Cc1ccccc1)NC(=O)[C@@H]1CCCN1C(=O)[C@@H](N)Cc1ccc(O)cc1` (H-YPFH-NH2), the concentration for half-maximal inhibition (IC50) in assay [1] was greater than 1000 µM; at Mu-type opioid receptor it was 0.138 µM.
On Mu-type opioid receptor, `NCCCC[C@H](NC(=O)[C@H](Cc1ccccc1)NC(=O)[C@@H]1CCCN1C(=O)[C@@H](N)Cc1ccc(O)cc1)C(N)=O` (H-YPFK-NH2) yielded an IC50 of 0.408 µM.
Turning to `CC(C)C[C@H](NC(=O)[C@H](Cc1ccccc1)NC(=O)[C@@H]1CCCN1C(=O)[C@@H](N)Cc1ccc(O)cc1)C(N)=O` (H-YPFL-NH2), the concentration for half-maximal inhibition (IC50) in assay [1] was greater than 1000 µM; on Mu-type opioid receptor it was 0.062 µM.
Turning to `CC(C)[C@H](NC(=O)[C@H](Cc1ccccc1)NC(=O)[C@@H]1CCCN1C(=O)[C@@H](N)Cc1ccc(O)cc1)C(N)=O` (H-YPFV-NH2), the figures for the 50% inhibitory concentration (IC50) (in assay [1]; on Mu-type opioid receptor) were greater than 1000 µM and 0.0765 µM, respectively.
The corresponding values for `NC(=O)[C@H](Cc1c[nH]c2ccccc12)NC(=O)[C@H](Cc1ccccc1)NC(=O)[C@@H]1CCCN1C(=O)[C@@H](N)Cc1ccc(O)cc1` (H-YPFW-NH2) are greater than 1000 µM and 0.0871 µM.
In the case of `NC(=O)[C@H](Cc1ccc(O)cc1)NC(=O)[C@H](Cc1ccccc1)NC(=O)[C@@H]1CCCN1C(=O)[C@@H](N)Cc1ccc(O)cc1` (H-YPFY-NH2), the IC50 stood at 54.5 µM in assay [1] and 0.0622 µM on Mu-type opioid receptor. Further, in assay [2], the Ratio IC50 amounted to 5.2.
Consider `NC(=O)[C@H](Cc1ccccc1)NC(=O)[C@H](Cc1c[nH]cn1)NC(=O)[C@@H]1CCCN1C(=O)[C@@H](N)Cc1ccc(O)cc1` (H-YPHF-NH2), for which the IC50 in assay [1] was greater than 1000 µM; at Mu-type opioid receptor, 4.49 µM.
On Mu-type opioid receptor, `NCCCC[C@H](NC(=O)[C@@H]1CCCN1C(=O)[C@@H](N)Cc1ccc(O)cc1)C(=O)N[C@@H](Cc1ccccc1)C(N)=O` (H-YPKF-NH2) displayed an IC50 greater than 1000 µM.
On to `CC(C)C[C@H](NC(=O)[C@@H]1CCCN1C(=O)[C@@H](N)Cc1ccc(O)cc1)C(=O)N[C@@H](Cc1ccccc1)C(N)=O` (H-YPLF-NH2), for which the IC50 in assay [1] was greater than 1000 µM; at Mu-type opioid receptor, 0.926 µM.
With `CC(C)[C@H](NC(=O)[C@@H]1CCCN1C(=O)[C@@H](N)Cc1ccc(O)cc1)C(=O)N[C@@H](Cc1ccccc1)C(N)=O` (H-YPVF-NH2), the IC50 in assay [1] was greater than 1000 µM; at Mu-type opioid receptor, 2.65 µM.
Regarding `NC(=O)[C@H](Cc1ccccc1)NC(=O)[C@H](Cc1ccc(O)cc1)NC(=O)[C@@H]1CCCN1C(=O)[C@@H](N)Cc1ccc(O)cc1` (H-YPYF-NH2), the concentration for half-maximal inhibition (IC50) in assay [1] worked out at 5.72 µM; on Mu-type opioid receptor, 1.1 µM. For the same molecule, the Ratio IC50 in assay [2] was determined as 5.2.
For `NC(=O)[C@H](CC1CCCCC1)NC(=O)[C@H](Cc1ccccc1)NC(=O)[C@@H]1CCCN1C(=O)[C@@H](N)Cc1ccc(O)cc1` (HELM PEPTIDE1{Y.P.F.[Cha].[am]}$$$$V2.0), the concentration for half-maximal inhibition (IC50) was 11.4 µM in assay [1] and 0.917 µM on Mu-type opioid receptor. Also, the Ratio IC50 in assay [2] came out at 21.3.
For `CCCC[C@H](NC(=O)[C@H](Cc1ccccc1)NC(=O)[C@@H]1CCCN1C(=O)[C@@H](N)Cc1ccc(O)cc1)C(N)=O` (HELM PEPTIDE1{Y.P.F.[Nle].[am]}$$$$V2.0), the IC50 is greater than 1000 µM in assay [1] and 0.0339 µM on Mu-type opioid receptor.
For `NC(=O)[C@H](Cc1ccccc1)NC(=O)[C@H](CC1CCCCC1)NC(=O)[C@@H]1CCCN1C(=O)[C@@H](N)Cc1ccc(O)cc1` (HELM PEPTIDE1{Y.P.[Cha].F.[am]}$$$$V2.0), the figures for the IC50 (in assay [1]; at Mu-type opioid receptor) were 3.15 µM and 0.148 µM, respectively. In assay [2], the Ratio IC50 is 21.3.
As for `CCCC[C@H](NC(=O)[C@@H]1CCCN1C(=O)[C@@H](N)Cc1ccc(O)cc1)C(=O)N[C@@H](Cc1ccccc1)C(N)=O` (HELM PEPTIDE1{Y.P.[Nle].F.[am]}$$$$V2.0), the figures for the 50% inhibitory concentration (IC50) (in assay [1]; at Mu-type opioid receptor) were 15.2 µM and 0.23 µM, respectively. Also, the Ratio IC50 in assay [2] came to 66.1.
In assay [1], `C[C@@H](NC(=O)[C@@H](N)Cc1ccc(O)cc1)C(=O)NCC(=O)N(C)[C@@H](Cc1ccccc1)C(=O)NCCO` [DAMGO] yielded an IC50 of 0.727 µM.
